From ChEMBL document CHEMBL1129321, “Discovery of an orally active non-peptide fibrinogen receptor antagonist” (J Med Chem, 1996) come the findings set out here.

For data set [1], the species on record is Homo sapiens. In words: Inhibitory activity against aggregation of human platelets. In kind it is functional, organism-based. In short, it runs like this:
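Human platelets were gel-filtered from PRP on Sepharose 2B and used at 3 × 10⁸ platelets/mL with 1 mg/mL fibrinogen. Compounds were added at 37 °C 2 min before activation with 10 µM ADP, with stirring at 1000 rpm at 37 °C. Aggregation was read as the maximal increase in light transmittance. IC50 is the mean over GFP from two to six donors.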

Data set [2] concerns the target T1, Integrin alpha-IIb/beta-3 (Homo sapiens, UniProt P05106+P08514). In words: Inhibition of [125I]fibrinogen binding to isolated GPIIb/IIIa. It is filed as protein-complex assay.
The next data set is filed under the species Canis familiaris. In words: Inhibitory activity against dog platelet aggregation in GFP. It is filed as functional, organism-based. The conditions noted are these: Canis lupus familiaris.
Data set [3] is described as follows: Oral bioavailability in dog. In kind it is ADME, organism-based, Canis lupus familiaris. The settings on record: in vivo. In short, it runs like this:
(§1)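 Conscious dogs received compound intravenously and orally, and blood was sampled over time for plasma. Active plasma equivalents were measured by bioassay as inhibition of ¹²⁵I-fibrinogen binding to isolated, immobilized GPIIb/IIIa. Kinetic data points are means from four dogs.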

Data set [4] concerns the target T1, Integrin alpha-IIb/beta-3. In words: Inhibition of [125I]fibrinogen binding to ADP-activated human gel filtered platelets.
The species entered for data set [5] is Homo sapiens. The data set can be described thus: Inhibitory activity against platelet rich plasma. It is filed as functional, organism-based.
Data set [6] in a line: Half life from dog blood after intravenous administration at a dose of 0.3 mg/kg Expt-1. In kind it is ADME, organism-based, Canis lupus familiaris. The arrangement: dose 0.3 mg/kg, route intravenous. In short, it runs like this:
as §1

Data set [7] can be described thus: Half life from dog blood after oral administration at a dose of 3 mg/kg Expt-1. In kind it is ADME, organism-based, Canis lupus familiaris. The arrangement: dose 3 mg/kg, route oral. In short, it runs like this:
as §1

Data set [8] is described as follows: Half life from dog blood after oral administration at a dose of 3 mg/kg Expt-2. More on the design: dose 3 mg/kg, route oral. In kind it is ADME, organism-based, Canis lupus familiaris. In short, it runs like this:
as §1

Data set [9] in a line: Half life from dog blood after intravenous administration at a dose of 0.3 mg/kg Expt-2. The arrangement: dose 0.3 mg/kg, route intravenous. In kind it is ADME, organism-based, Canis lupus familiaris. In short, it runs like this: as §1

T1 sequence (P05106 27-788 limits assumed): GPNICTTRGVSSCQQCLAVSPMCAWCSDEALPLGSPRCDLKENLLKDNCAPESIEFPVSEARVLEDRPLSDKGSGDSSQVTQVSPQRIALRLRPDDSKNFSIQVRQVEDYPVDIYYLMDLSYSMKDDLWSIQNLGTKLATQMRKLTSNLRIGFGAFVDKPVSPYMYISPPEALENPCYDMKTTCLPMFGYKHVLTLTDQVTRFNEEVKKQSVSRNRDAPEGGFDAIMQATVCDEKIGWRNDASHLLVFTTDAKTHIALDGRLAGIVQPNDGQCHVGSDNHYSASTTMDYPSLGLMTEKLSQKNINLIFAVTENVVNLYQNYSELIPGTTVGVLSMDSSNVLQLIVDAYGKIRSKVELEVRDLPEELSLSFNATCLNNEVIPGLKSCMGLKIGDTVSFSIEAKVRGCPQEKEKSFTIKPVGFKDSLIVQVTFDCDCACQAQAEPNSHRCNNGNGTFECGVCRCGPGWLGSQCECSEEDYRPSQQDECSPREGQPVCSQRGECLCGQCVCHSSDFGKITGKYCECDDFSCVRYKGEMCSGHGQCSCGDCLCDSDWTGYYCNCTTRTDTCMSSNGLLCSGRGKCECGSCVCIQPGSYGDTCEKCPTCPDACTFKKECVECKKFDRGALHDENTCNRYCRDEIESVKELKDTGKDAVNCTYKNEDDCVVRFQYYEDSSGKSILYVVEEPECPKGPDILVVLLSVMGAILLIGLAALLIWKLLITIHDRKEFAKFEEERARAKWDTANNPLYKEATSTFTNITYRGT
T1 sequence (P08514 32-887 limits assumed): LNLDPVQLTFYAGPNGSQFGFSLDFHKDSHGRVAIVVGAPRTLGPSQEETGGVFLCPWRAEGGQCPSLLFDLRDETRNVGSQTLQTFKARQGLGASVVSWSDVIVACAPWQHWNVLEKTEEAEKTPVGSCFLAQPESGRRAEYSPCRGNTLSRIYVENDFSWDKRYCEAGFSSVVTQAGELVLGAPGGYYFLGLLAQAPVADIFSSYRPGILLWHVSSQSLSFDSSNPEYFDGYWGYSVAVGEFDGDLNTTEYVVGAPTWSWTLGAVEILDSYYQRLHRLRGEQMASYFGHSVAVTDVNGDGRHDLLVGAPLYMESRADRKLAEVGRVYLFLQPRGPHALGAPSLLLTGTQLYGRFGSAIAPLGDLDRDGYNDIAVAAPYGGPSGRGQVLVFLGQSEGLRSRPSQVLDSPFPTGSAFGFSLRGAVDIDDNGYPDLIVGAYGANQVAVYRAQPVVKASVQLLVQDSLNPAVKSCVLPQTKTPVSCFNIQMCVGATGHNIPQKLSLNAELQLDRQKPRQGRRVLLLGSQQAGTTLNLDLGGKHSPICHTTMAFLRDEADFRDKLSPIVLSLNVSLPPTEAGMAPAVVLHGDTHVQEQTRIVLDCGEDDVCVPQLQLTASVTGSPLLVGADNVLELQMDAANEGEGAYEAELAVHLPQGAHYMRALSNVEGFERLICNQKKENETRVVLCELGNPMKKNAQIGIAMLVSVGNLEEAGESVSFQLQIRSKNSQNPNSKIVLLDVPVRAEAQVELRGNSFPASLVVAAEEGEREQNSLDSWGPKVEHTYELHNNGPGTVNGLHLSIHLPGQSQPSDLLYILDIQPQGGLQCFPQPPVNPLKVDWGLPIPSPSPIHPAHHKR
T1 sequence (P08514 891-1039 limits assumed): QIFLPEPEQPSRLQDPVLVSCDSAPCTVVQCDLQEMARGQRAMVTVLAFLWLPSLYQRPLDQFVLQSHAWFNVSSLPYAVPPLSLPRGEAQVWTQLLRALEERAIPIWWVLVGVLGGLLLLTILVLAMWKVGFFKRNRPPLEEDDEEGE

The IC50 is the point on the concentration scale where inhibition reaches its midpoint. The low end stands for higher potency, the high end for lower potency. In the data set listed under Homo sapiens [1], `CC1(c2ccc(C(=N)N)cc2)NC(=O)N(CC(=O)NC(CC(=O)O)c2ccc3c(c2)OCO3)C1=O` (stereo unspecified) registered a half-maximal inhibitory concentration (IC50) of 0.08 µM. This counts as double-digit nanomolar.

As for `C[C@]1(c2ccc(C(=N)N)cc2)NC(=O)N(CC(=O)N[C@H](CC(=O)O)c2ccccc2)C1=O`, 5 µM corresponded to half-maximal inhibition in the data set listed under Homo sapiens [1] (IC50).

`N=C(N)NCCC[C@@H]1NC(=O)N(CC(=O)N[C@@H](CC(=O)O)C(=O)N[C@@H](CO)C(=O)O)C1=O` displayed an IC50 in the data set filed under Homo sapiens [1] of 10 µM.

In the case of `C[C@@]1(c2ccc(C(=N)N)cc2)NC(=O)N(CC(=O)N[C@H](CC(=O)O)c2ccccc2)C1=O`, the IC50 in the data set filed under Homo sapiens [1] worked out at 50 µM.

In general, Ki refers to the equilibrium dissociation constant of an inhibitor or competing ligand from its target. The bioavailability is the share of a dose that reaches the circulation, judged against a reference dose that is usually intravenous. A low value points to little systemic uptake. For the compound `C[C@@]1(c2ccc(C(=N)N)cc2)NC(=O)N(CC(=O)N[C@@H](CC(=O)O)c2ccccc2)C1=O`, the results for the inhibition constant Ki in data set [2] and in data set [4] were 0.00017 µM and 0.009 µM, respectively. In addition, the figures for the IC50 in the data set filed under Canis familiaris, in the data set listed under Homo sapiens [1] and in the data set filed under Homo sapiens [5] were 0.1 µM, 0.02 µM and 0.1 µM, respectively. The bioavailability in data set [3] came to 10%.

In general, half-life refers to how long it takes for the measured level to halve. A lower half-life goes with fast loss. For the compound `CCOC(=O)C[C@H](NC(=O)CN1C(=O)N[C@@](C)(c2ccc(C(=N)N)cc2)C1=O)c1ccccc1` [CARAFIBAN], the half-life in data set [6] was 1.4 h; in data set [7], 7.9 h; in [8] it was 9.9 h; in data set [9], 0.8 h. The bioavailability in [3] came out at 42%.

`C[C@]1(c2ccc(C(=N)N)cc2)NC(=O)N(CC(=O)N[C@@H](CC(=O)O)c2ccccc2)C1=O` showed a half-inhibitory concentration (IC50) in the data set listed under Homo sapiens [1] of 6 µM.

As to `CC1(c2ccc(C(=N)N)cc2)NC(=O)N(CC(=O)NC(CC(=O)O)c2cccnc2)C1=O` (stereo unspecified), in the data set filed under Homo sapiens [1], the concentration for half-maximal inhibition (IC50) came out at 0.1 µM. Compared with the last compound, the IC50 is about 60-fold lower.

The compound `N=C(N)NCCC[C@@H]1NC(=O)N(CC(=O)N[C@@H](CC(=O)O)C(=O)N[C@H](C(=O)O)c2ccccc2)C1=O` registered an IC50 in the data set listed under Homo sapiens [1] of 0.9 µM.

In the case of `CC1(c2ccc(C(=N)N)cc2)NC(=O)N(CC(=O)NC(CC(=O)O)c2ccccc2)C1=O` (stereo unspecified), in the data set listed under Homo sapiens [1], the half-maximal inhibitory concentration (IC50) turned out to be 0.2 µM. Also, the bioavailability in data set [3] came to 5%.

On to `CC1(c2ccc(C(=N)N)cc2)NC(=O)N(CC(=O)NC(CC(=O)O)c2cccc3ccccc23)C1=O` (stereo unspecified), for which the IC50 in the data set listed under Homo sapiens [1] came out at 0.3 µM.
